# Measured values published in ChEMBL document CHEMBL1821590, “Novel dihydropyrimidines and its pyrazole derivatives: synthesis and pharmacological screening” (Eur J Med Chem, 2011).
# How the values were obtained:
# Assay type in all cases: functional
# [1] = Antioxidant activity assessed as nitric oxide radical scavenging activity after 150 mins
# Method in brief: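 10 mM sodium nitroprusside (4 mL), PBS pH 7.4 (1 mL) and sample or ascorbic acid in DMSO (1 mL, 12.5–100 µg/mL), incubated 150 min at 25 °C. Nitrite detected with sulphanilic acid (5 min) then naphthylethylenediamine (30 min, diffused light). Read at […]. Triplicate. % inhibition = [1 − (Vt/Vc)] × 100. IC50 derived from it.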
# [2] = Antioxidant activity assessed as hydrogen peroxide scavenging activity after 10 mins
# Method in brief: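 H2O2 (20 mM) in PBS pH 7.4. 1 mL of sample or ascorbic acid in methanol (12.5–100 µg/mL) added to 2 mL H2O2 solution. A230 read after 10 min. % inhibition = [1 − (Vt/Vc)] × 100. Triplicate, averaged. IC50 derived from % inhibition across concentrations.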
# [3] = Antioxidant activity assessed as inhibition of lipid peroxidation using egg lecithin liposomes incubated for 1 hr
# Method in brief: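 Egg lecithin (3 mg/mL, phosphate buffer pH 7.4) sonicated 10 min to form liposomes. Sample or ascorbic acid (12.5–100 µg/mL) added. Peroxidation induced with FeCl3 and L-ascorbic acid, 1 h at 37 °C. Stopped with HCl/TCA/TBA/BHA, boiled 15 min, centrifuged, supernatant read at 532 nm. Triplicate. % inhibition vs control. IC50 derived.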
# [4] = Antioxidant activity assessed as potassium ferricyanide ion reducing power after 20 mins
# Method in brief: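 Oyaizu method. Samples or ascorbic acid in DMF (12.5–100 µg/mL) mixed with 0.2 M phosphate buffer pH 6.6 and 1% potassium ferricyanide, 20 min at 50 °C. 10% TCA added, centrifuged. Supernatant mixed with water and 0.1% FeCl3, read at 700 nm. % = [(Vt/Vc) − 1] × 100. IC50 derived.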
# [5] = Antiinflammatory activity assessed as inhibition of albumin denaturation at 100 ug/ml by UV-visible spectrophotometry
# Method in brief: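 Compounds dissolved in minimal DMF, diluted in PBS pH 7.4 (final DMF <2.5%). 1 mL test solution (100 µg/mL) plus 1 mL 1% albumin in PBS, 15 min at 27 ± 1 °C, then heated 10 min at 60 ± 1 °C. After cooling, turbidity read at 660 nm. % inhibition = [(Vt/Vc) − 1] × 100 against a no-drug control. Triplicate, averaged. Diclofenac standard.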
# Metaphire posthuma [6] = assay: Anthelmintic activity against Pheretima posthuma assessed as time taken for complete parasite paralysis at 0.1% w/v
# Method in brief: (§1)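 Earthworms (Pheretima posthuma) exposed to test solutions at 0.1, 0.2 and 0.5% w/v; time in minutes to complete paralysis (worms motionless) recorded. Albendazole as standard. Mean of three determinations ± S.D.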
# Metaphire posthuma [7] = assay: Anthelmintic activity against Pheretima posthuma assessed as time taken for complete parasite paralysis at 0.2% w/v; method in brief: as §1
# Metaphire posthuma [8] = assay: Anthelmintic activity against Pheretima posthuma assessed as time taken for complete parasite paralysis at 0.5% w/v; method in brief: as §1
# Metaphire posthuma [9] = assay: Anthelmintic activity against Pheretima posthuma assessed as time taken for parasite death at 0.1% w/v
# Method in brief: (§2)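 Earthworms (Pheretima posthuma, spelled Perituma posthuma in text) exposed to test compounds at 0.1, 0.2 and 0.5% w/v. Albendazole served as standard, with an untreated control. Paralysis was recorded as the time until worms became motionless, then time to death was recorded, in minutes. Each value is the mean of three determinations with S.D.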
# Metaphire posthuma [10] = assay: Anthelmintic activity against Pheretima posthuma assessed as time taken for parasite death at 0.2% w/v; method in brief: as §2
# Metaphire posthuma [11] = assay: Anthelmintic activity against Pheretima posthuma assessed as time taken for parasite death at 0.5% w/v; method in brief: as §2
# Escherichia coli [12] = assay: Antimicrobial activity against Escherichia coli at 25 ug/ml by agar plate diffusion technique; settings: read-out: IZ
# Method in brief: (§3)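 Agar plate diffusion against E. coli, P. aeruginosa, S. aureus and B. subtilis, with compounds at 25, 50 and 100 µg/mL. Streptomycin as standard.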
# Escherichia coli [13] = assay: Antimicrobial activity against Escherichia coli at 50 ug/ml by agar plate diffusion technique; settings: read-out: IZ; method in brief: as §3
# Escherichia coli [14] = assay: Antimicrobial activity against Escherichia coli at 100 ug/ml by agar plate diffusion technique; settings: read-out: IZ; method in brief: as §3
# Pseudomonas aeruginosa [15] = assay: Antimicrobial activity against Pseudomonas aeruginosa at 25 ug/ml by agar plate diffusion technique; settings: read-out: IZ; method in brief: as §3
# Pseudomonas aeruginosa [16] = assay: Antimicrobial activity against Pseudomonas aeruginosa at 50 ug/ml by agar plate diffusion technique; settings: read-out: IZ; method in brief: as §3
# Pseudomonas aeruginosa [17] = assay: Antimicrobial activity against Pseudomonas aeruginosa at 100 ug/ml by agar plate diffusion technique; settings: read-out: IZ; method in brief: as §3
# Bacillus subtilis [18] = assay: Antimicrobial activity against Bacillus subtilis at 25 ug/ml by agar plate diffusion technique; settings: read-out: IZ; method in brief: as §3
# Bacillus subtilis [19] = assay: Antimicrobial activity against Bacillus subtilis at 50 ug/ml by agar plate diffusion technique; settings: read-out: IZ; method in brief: as §3
# Bacillus subtilis [20] = assay: Antimicrobial activity against Bacillus subtilis at 100 ug/ml by agar plate diffusion technique; settings: read-out: IZ; method in brief: as §3
# Staphylococcus aureus [21] = assay: Antimicrobial activity against Staphylococcus aureus at 25 ug/ml by agar plate diffusion technique; settings: read-out: IZ; method in brief: as §3
# Staphylococcus aureus [22] = assay: Antimicrobial activity against Staphylococcus aureus at 50 ug/ml by agar plate diffusion technique; settings: read-out: IZ; method in brief: as §3
# Staphylococcus aureus [23] = assay: Antimicrobial activity against Staphylococcus aureus at 100 ug/ml by agar plate diffusion technique; settings: read-out: IZ; method in brief: as §3
# Candida albicans [24] = assay: Antimicrobial activity against Candida albicans at 25 ug/ml by paper disc method; settings: read-out: IZ
# Method in brief: (§4)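 Paper disc method against A. niger and C. albicans, with compounds at 25, 50 and 100 µg/mL. Amphotericin-B as standard.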
# Candida albicans [25] = assay: Antimicrobial activity against Candida albicans at 50 ug/ml by paper disc method; settings: read-out: IZ; method in brief: as §4
# Candida albicans [26] = assay: Antimicrobial activity against Candida albicans at 100 ug/ml by paper disc method; settings: read-out: IZ; method in brief: as §4
# Aspergillus niger [27] = assay: Antimicrobial activity against Aspergillus niger at 25 ug/ml by paper disc method; settings: read-out: IZ; method in brief: as §4
# Aspergillus niger [28] = assay: Antimicrobial activity against Aspergillus niger at 50 ug/ml by paper disc method; settings: read-out: IZ; method in brief: as §4
# Aspergillus niger [29] = assay: Antimicrobial activity against Aspergillus niger at 100 ug/ml by paper disc method; settings: read-out: IZ; method in brief: as §4
smiles,measurement,setting,value
Cn1c(NN)nc(-c2ccccc2F)c(C#N)c1=O,IC50,[1],60 µg/mL
same,IC50,[2],49 µg/mL
same,IC50,[3],43 µg/mL
same,IC50,[4],50 µg/mL
same,inhibition,[5],42.1%
same,Time,Metaphire posthuma [6],54.93 min
same,Time,Metaphire posthuma [7],51.34 min
same,Time,Metaphire posthuma [8],48.77 min
same,Time,Metaphire posthuma [9],68.45 min
same,Time,Metaphire posthuma [10],65.43 min
same,Time,Metaphire posthuma [11],61.02 min
same,zone of inhibition at 25 µg/mL,Escherichia coli [12],9.85 mm
same,zone of inhibition at 50 µg/mL,Escherichia coli [13],13.5 mm
same,zone of inhibition at 100 µg/mL,Escherichia coli [14],15.3 mm
same,zone of inhibition at 25 µg/mL,Pseudomonas aeruginosa [15],9 mm
same,zone of inhibition at 50 µg/mL,Pseudomonas aeruginosa [16],13.8 mm
same,zone of inhibition at 100 µg/mL,Pseudomonas aeruginosa [17],15.4 mm
same,zone of inhibition at 25 µg/mL,Bacillus subtilis [18],13.1 mm
same,zone of inhibition at 50 µg/mL,Bacillus subtilis [19],15.7 mm
same,zone of inhibition at 100 µg/mL,Bacillus subtilis [20],21.6 mm
same,zone of inhibition at 25 µg/mL,Staphylococcus aureus [21],13.6 mm
same,zone of inhibition at 50 µg/mL,Staphylococcus aureus [22],17.3 mm
same,zone of inhibition at 100 µg/mL,Staphylococcus aureus [23],22.2 mm
same,zone of inhibition at 25 µg/mL,Candida albicans [24],11.8 mm
same,zone of inhibition at 50 µg/mL,Candida albicans [25],17 mm
same,zone of inhibition at 100 µg/mL,Candida albicans [26],19.2 mm
same,zone of inhibition at 25 µg/mL,Aspergillus niger [27],11.1 mm
same,zone of inhibition at 50 µg/mL,Aspergillus niger [28],14 mm
same,zone of inhibition at 100 µg/mL,Aspergillus niger [29],19.6 mm
